Measured values published in PMC7397943 (Journal of Ethnopharmacology, 2020).

Tests used:
THP–1 cells = test: Glutathione determination; assay type: cell-based; conditions: maximum redox index reached, maximum 1 (all glutathione reduced)
Procedure, shortened: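 THP-1 cells were treated with serial dilutions of test compound, with resveratrol as reference. Cells were lysed in 0.1 M sodium phosphate/0.005 M EDTA, pH 8, plus 60% HClO4 (10 μL/mL), then spun at 6000g for 10 min at 4 °C. GSH and GSSG were measured by OPT fluorescence (ex 350/em 420 nm) against a GSH standard curve. Redox index = GSH/(GSH+GSSG), maximum 1. EC50 and Emax came from non-linear dose-response fits.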

[1] = Cell viability in mock–infected MT–2 cells; assay type: cell-based; conditions: human, mock-infected MT-2 cells
Procedure, shortened: (§1)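 Test compound (from 10 mg/mL or 10 mM DMSO stocks) was added at graded concentrations to mock-infected MT-2 cells, run in parallel with the 48 h antiviral assay. Cells were grown in RPMI-1640 with 10% FBS, 2 mM L-glutamine and penicillin/streptomycin at 37 °C, 5% CO2. Viability was read by CellTiter Glo as % of the DMSO-matched control. CC50 came from non-linear regression.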

[2] = tested on: recombinant HIV–1 (NL4.3–Ren); assay type: cell-based; conditions: Human immunodeficiency virus 1, MT2, 48 h, read-out: IC50 μM HIV (CI95%; R2), isolated compounds, MT–2 cells, wild type HIV NL4.3–Ren
Procedure, shortened: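 MT-2 cells (RPMI-1640, 10% FBS, 2 mM L-glutamine, penicillin/streptomycin; 37 °C, 5% CO2) were infected with NL4.3-Ren supernatant (100.000 RLUs or 20 ng p24 per well) alongside serial dilutions of test compound (10 mM DMSO stock). Enfuvirtide served as control. After 48 h, lysates were read for Renilla-luciferase RLUs against vehicle-matched untreated cells (100%). IC50 came from non-linear regression.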

NF–κB = NF–κB activity: MT–2 cells transfected with NF–κB–Luc plasmid; assay type: cell-based
Procedure, shortened: (§2)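 MT-2 cells were electroporated at 260 V in serum-free RPMI with a luciferase reporter: pNL4.3-Luc (whole HIV-1 genome), 3-enh-κB-ConA-luc (three κB copies), or Sp1-Luc (two Sp1 sites). Cells were seeded in complete RPMI with serial dilutions or one selected concentration of test compound at 37 °C for 48 h. PMA 100 nM was the reference. RLUs were expressed as % of DMSO control, with Bonferroni-corrected one-way ANOVA.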

[3] = tested on: HIV transcription (pNL4.3–Luc); test: HIV transcription assay: MT–2 cells transfected with pNL4.3–Luc; assay type: cell-based, HIV–1
Procedure, shortened: as §2

[4] = tested on: VSV pseudotyped HIV (VSV–HIV); test: microbe, parasite or virus in culture; assay type: cell-based, HIV–1; conditions: for IC50: Vesicular stomatitis virus, MT2, 48 h, read-out: IC50 μM VSV–HIV (CI95%; R2); for Effect on viral entry: comparison of HIV IC50 and VSV–HIV IC50 in MT–2 cells
Sp1 = Sp1 activity: MT–2 cells transfected with Sp1–Luc plasmid; assay type: cell-based; conditions: 48 h
Procedure, shortened: as §2

MT–2 cells = test: Cell viability in mock–infected MT–2 cells; assay type: cell-based; conditions: MT–2 cells
Procedure, shortened: as §1

[5] = fixed concentration 20 μM, NF–κB–Luc, 48 h
[6] = fixed concentration 20 μM, pNL4.3–Luc, 48 h

Row | Structure (SMILES) | Emax (CI95%) (THP–1 cells) | CC50 at 48 h [1] | IC50 [2] | Effect on NF–κB activity (NF–κB; [5]) | Effect on HIV transcription [3, 6] | IC50 [4] | Effect on viral entry [4] | Effect on Sp1 activity (Sp1; fixed concentration 20 μM) | Concentrations toxic to MT–2 cells (MT–2 cells) | Effect on NF–κB activity (NF–κB; 4 μM, NF–κB–Luc, 48 h, vs untreated control) | Effect on HIV transcription ([3]; 4 μM, pNL4.3–Luc, 48 h, vs untreated control) | Effect on Sp1 activity (Sp1; 4 μM, vs untreated control) | Toxicity at 100 μM (MT–2 cells; 100 μM) | Effect on NF–κB activity (NF–κB; one selected active concentration (not given)) | Effect on HIV transcription ([3]; one selected active concentration (not given), compared with damsin)
1 | Oc1ccc(/C=C/c2cc(O)cc(O)c2)cc1 [Resveratrol, resveratrol, reference compound] | 0.94 (0.92–0.96) |  |  |  |  |  |  |  |  |  |  |  |  |  | 
2 | COc1c(OC)c(O)c2c(=O)cc(-c3ccc(O)cc3)oc2c1OC [Xanthomicrol, xanthomicrol] | 0.93 (0.81–1.04) | > 100 µM | 17.4 µM | weak inhibition of NF–κB | active as HIV transcriptional inhibitor | 34.4 µM | HIV–1 entry is impaired | no effect on Sp1 |  |  |  |  |  |  | 
3 | COc1ccc(-c2cc(=O)c3cc(OC)ccc3o2)c(OC)c1 [Trimethoxyflavone, 6,2′,4′–trimethoxyflavone] | 0.74 (0.47–1.00) | > 100 µM | 28.4 µM | almost complete inhibition | almost complete inhibition | 35.6 µM | ruling out an effect on viral entry | almost complete inhibition |  |  |  |  |  |  | 
4 | C=C1C(=O)O[C@@H]2[C@H]1CC[C@H](C)[C@@H]1CCC(=O)[C@@]21C [Damsin, damsin] |  | 20 to 100 µM | 0.84 µM |  |  | 0.83 µM | viral entry is not their target |  | higher than 20 μM | completely inhibits | completely inhibits | completely inhibits |  |  | 
5 | C[C@]12CCC(=O)C=C1C=C[C@@H]1[C@@H]2CC[C@@]2(C)[C@H]1CC[C@@]21CCC(=O)O1 [Canrenone, canrenone] |  | ~100 µM | 18.9 µM |  |  | 14.2 µM | viral entry is not their target |  |  |  |  |  | slight toxicity | more powerful activity as a NF–κB inhibitor than as a Sp1 inhibitor | slightly less active
